These results are taken from ChEMBL document CHEMBL1137569, “Pharmacomodulations around the 4-oxo-1,4-dihydroquinoline-3-carboxamides, a class of potent CB2-selective cannabinoid receptor ligands: consequences in receptor affinity and functionality” (J Med Chem, 2007).

Assay [1] concerns the target T1, Cannabinoid receptor 2 (Homo sapiens, UniProt P34972). Briefly: Displacement of [3H]CP-55940 from human CB2 receptor expressed in CHO cells. The class given is cell-based. The arrangement: concentration or dose not given beside the values. The gist of the method:
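Competitive radioligand binding on membranes from CHO cells expressing hCB2, with [3H]-CP-55,940 as tracer. Compounds were first screened at 10 µM. Ki at CB2 was then determined for those displacing more than 60% of specific binding.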
For orientation: Loss of bound radioactivity is the signal in a displacement assay; it reports binding, not function.

Assay [2] addresses T1, Cannabinoid receptor 2. Nature of the assay: Inhibition of human CB2 receptor expressed in CHO cells. Type of assay: cell-based.
Assay [3] concerns the target T1, Cannabinoid receptor 2. Nature of the assay: Activity at human CB2 receptor expressed in CHO cells assessed as stimulated [35S]GTP-gamma-S binding relative to control. Type of assay: functional, cell-based. The arrangement: concentration or dose not given beside the values. On the technique in general: Binding of GTPγS marks nucleotide exchange on a G protein.
Assay [4] concerns the target T1, Cannabinoid receptor 2. Nature of the assay: Displacement of [3H]SR-141716A from human CB2 receptor expressed in CHO cells at 10 uM. The class given is cell-based.
Assay [5] concerns the target Cannabinoid receptor 1 (Homo sapiens) (UniProt P21554). Nature of the assay: Displacement of [3H]SR-141716A from human CB1 receptor expressed in CHO cells at 10 uM. Type of assay: cell-based. The gist of the method: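 Single-concentration (10 µM) competition screen on membranes from CHO cells expressing hCB1, with [3H]SR-141716A as radioligand. Read-out is percent displacement of the radioligand from its binding site.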

T1 sequence (P34972 whole entry): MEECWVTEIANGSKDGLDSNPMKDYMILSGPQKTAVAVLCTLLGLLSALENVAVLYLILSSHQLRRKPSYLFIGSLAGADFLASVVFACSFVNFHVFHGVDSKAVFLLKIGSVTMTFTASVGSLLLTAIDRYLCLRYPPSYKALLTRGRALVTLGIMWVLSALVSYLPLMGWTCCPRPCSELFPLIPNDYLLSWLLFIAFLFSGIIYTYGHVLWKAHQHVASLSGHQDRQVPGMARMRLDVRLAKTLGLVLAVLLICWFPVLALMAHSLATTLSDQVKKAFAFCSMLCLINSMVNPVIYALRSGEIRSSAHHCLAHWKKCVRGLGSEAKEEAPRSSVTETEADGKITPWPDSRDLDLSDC
Sequence of Cannabinoid receptor 1 (Homo sapiens) (P21554 whole entry): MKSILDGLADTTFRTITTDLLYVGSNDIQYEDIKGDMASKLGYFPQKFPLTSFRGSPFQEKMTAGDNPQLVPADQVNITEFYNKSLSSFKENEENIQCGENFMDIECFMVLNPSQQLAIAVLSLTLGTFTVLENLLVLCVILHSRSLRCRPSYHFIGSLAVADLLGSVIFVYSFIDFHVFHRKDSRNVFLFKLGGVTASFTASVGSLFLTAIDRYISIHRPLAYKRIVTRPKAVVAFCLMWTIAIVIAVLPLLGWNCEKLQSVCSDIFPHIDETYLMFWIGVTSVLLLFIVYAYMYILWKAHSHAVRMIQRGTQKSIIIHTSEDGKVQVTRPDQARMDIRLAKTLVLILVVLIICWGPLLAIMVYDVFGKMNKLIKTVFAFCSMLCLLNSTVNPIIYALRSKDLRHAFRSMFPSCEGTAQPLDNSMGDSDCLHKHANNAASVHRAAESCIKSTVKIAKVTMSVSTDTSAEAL

As a reminder, the Ki is the equilibrium dissociation constant of an inhibitor or competing ligand from its target. On to `CCCCCn1cc(C(=O)NC23CC4CC(C)(CC(C)(C4)C2)C3)c(=O)c2cccc(Cl)c21`, for which the values for the Activity on Cannabinoid receptor 2 [1] and at Cannabinoid receptor 2 [3] were 98.7% and 187%, respectively. In addition, at Cannabinoid receptor 2 [2], the Ki is 27.4 nM.
For `CCCCCn1cc(C(=O)NC23CC4CC(C)(CC(C)(C4)C2)C3)c(=O)c2cc(Cl)ccc21`, in that order: 86.7%, 49.6% and 54.6 nM.
For `CCCCCn1c(-c2ccccc2)c(C(=O)NC23CC4CC(C)(CC(C)(C4)C2)C3)c(=O)c2ccccc21`, in that order: 97.2%, 27.1% and 119 nM.
For `CCCCCn1c(C)c(C(=O)NC(C)c2ccccc2)c(=O)c2ccccc21` (single isomer, unassigned; (-)), in that order: 91.7%, 186% and 663 nM.
On to `CC12CC3CC(C)(C1)CC(NC(=O)c1cn(CCCc4ccccc4)c4ccccc4c1=O)(C3)C2`, for which the Activity on Cannabinoid receptor 2 [1] was 101%; on Cannabinoid receptor 2 [3] it was 98.8%. Besides, the affinity on Cannabinoid receptor 2 [2] corresponds to a Ki of 160 nM.
On the same counts, the results for `CCCCCn1cc(C(=O)NC23CC4CC(C)(CC(C)(C4)C2)C3)c(=O)c2ncccc21` are 93.4%, 170% and 259 nM.
On the same counts, the results for `CCCCCn1nc(C(=O)NC23CC4CC(C)(CC(C)(C4)C2)C3)c(=O)c2ccccc21` are 94.6%, 109% and 93 nM.
Turning to `O=C(c1cn(Cc2ccc(F)cc2)c2ccccc2c1=O)c1cccc2ccccc12`, the Activity at Cannabinoid receptor 2 [1] stood at 112%; at Cannabinoid receptor 2 [4], 70%. Further, the affinity at Cannabinoid receptor 2 [2], expressed as Ki, was 225 nM.
Regarding `CCCCCn1c(-c2ccccc2)c(C(=O)NC23CC4CC(CC(C4)C2)C3)c(=O)c2ccccc21`, the results for the Activity on Cannabinoid receptor 2 [1] and at Cannabinoid receptor 2 [3] were 94.9% and 26.5%, respectively. The compound further returned an inhibition constant Ki at Cannabinoid receptor 2 [2] of 338 nM.
As for `CCCCCn1cc(C(=O)NC23CC4CC(C)(CC(C)(C4)C2)C3)c(=S)c2ccccc21`, the Activity at Cannabinoid receptor 2 [1] stood at 95.7%; on Cannabinoid receptor 2 [3], 65.6%. In addition, the Ki at Cannabinoid receptor 2 [2] was determined as 18.2 nM.
Regarding `CC12CC3CC(C)(C1)CC(NC(=O)c1cn(Cc4ccc(F)cc4)c4ccccc4c1=O)(C3)C2`, the figures for the Activity at Cannabinoid receptor 2 [1] and at Cannabinoid receptor 2 [3] were 93.2% and 157%, respectively. On Cannabinoid receptor 2 [2], this compound displayed a Ki of 83.4 nM.
Consider `CCCCCn1cc(C(=O)NC23CC4CC(C)(CC(C)(C4)C2)C3)c(=O)c2cccnc21`, for which the values for the Activity on Cannabinoid receptor 2 [1] and at Cannabinoid receptor 2 [3] were 102% and 124%, respectively. The compound also gave a Ki at Cannabinoid receptor 2 [2] of 23.5 nM.
On the same counts, the results for `CCCCCn1cc(NC(=O)CCc2ccccc2)c(=O)c2ccccc21` are 83.4%, 183% and 1130 nM.
As for `CCCCCn1cc(C(=O)c2cccc3ccccc23)c(=O)c2ccccc21`, the Activity at Cannabinoid receptor 2 [1] amounted to 97%; in assay [5], 56%. The affinity at Cannabinoid receptor 2 [2], expressed as Ki, was 154 nM.
For the compound `CC12CC3CC(C)(C1)CC(NC(=O)c1cn(CCN4CCOCC4)c4ccccc4c1=O)(C3)C2`, the Activity is 95.6% on Cannabinoid receptor 2 [1] and 141% on Cannabinoid receptor 2 [3]. For the same compound, at Cannabinoid receptor 2 [2], the Ki is 221 nM.
For `CC12CC3CC(C)(C1)CC(NC(=O)c1cn(CCc4ccccc4)c4ccccc4c1=O)(C3)C2`, the Activity at Cannabinoid receptor 2 [1] came to 95.8%; on Cannabinoid receptor 2 [3] it was 141%. On Cannabinoid receptor 2 [2], this compound registered a Ki of 333 nM.
Consider `CCCCCn1cc(C(=O)NCC23CC4CC(CC(C4)C2)C3)c(=O)c2ccccc21`, for which the Activity on Cannabinoid receptor 2 [1] worked out at 87.2%; on Cannabinoid receptor 2 [3], 155%. This compound had a Ki on Cannabinoid receptor 2 [2] of 50.6 nM.
As for `CCCCCn1cc(NC(=O)c2cccc3ccccc23)c(=O)c2ccccc21`, the Activity at Cannabinoid receptor 2 [1] is 97.4%; at Cannabinoid receptor 2 [3] it was 139%. The compound also registered an inhibition constant Ki at Cannabinoid receptor 2 [2] of 265 nM.
